pEC50: −log10 of the molar value.
Columns and labels:
[1] = target: T1, Retinoic acid receptor RXR-alpha (Homo sapiens, UniProt P19793); assay: Agonist activity at human RXRalpha transfected in human HEK293T cells co-expressing pFR/pRL-Luc incubated for 14 to 16 hrs by hybrid reporter gene assay; type: cell-based
T1 sequence (P19793 whole entry): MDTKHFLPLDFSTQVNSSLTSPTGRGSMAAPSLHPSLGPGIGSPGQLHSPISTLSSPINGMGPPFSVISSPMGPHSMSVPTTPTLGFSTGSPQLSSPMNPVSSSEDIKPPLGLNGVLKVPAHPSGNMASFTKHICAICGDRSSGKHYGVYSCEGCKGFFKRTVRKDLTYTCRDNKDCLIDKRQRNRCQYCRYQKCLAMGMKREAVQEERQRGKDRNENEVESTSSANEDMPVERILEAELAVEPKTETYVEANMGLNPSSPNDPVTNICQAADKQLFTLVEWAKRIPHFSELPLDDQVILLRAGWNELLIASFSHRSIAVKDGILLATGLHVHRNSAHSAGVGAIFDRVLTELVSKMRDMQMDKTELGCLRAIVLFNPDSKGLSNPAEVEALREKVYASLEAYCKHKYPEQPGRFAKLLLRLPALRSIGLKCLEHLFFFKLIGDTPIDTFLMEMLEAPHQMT

[2] = target: T2, Oxysterols receptor LXR-beta (Homo sapiens) (UniProt P55055); assay: Agonist activity against human LXRbeta in human HEK293T cells co-expressing pFR/pRL-Luc assessed as receptor activation at 10 uM incubated for 14 to 16 hrs by hybrid reporter gene assay relative to bexarotene; type: cell-based; conditions: filed as agonist, time 14-16 hrs
T2 sequence (whole entry): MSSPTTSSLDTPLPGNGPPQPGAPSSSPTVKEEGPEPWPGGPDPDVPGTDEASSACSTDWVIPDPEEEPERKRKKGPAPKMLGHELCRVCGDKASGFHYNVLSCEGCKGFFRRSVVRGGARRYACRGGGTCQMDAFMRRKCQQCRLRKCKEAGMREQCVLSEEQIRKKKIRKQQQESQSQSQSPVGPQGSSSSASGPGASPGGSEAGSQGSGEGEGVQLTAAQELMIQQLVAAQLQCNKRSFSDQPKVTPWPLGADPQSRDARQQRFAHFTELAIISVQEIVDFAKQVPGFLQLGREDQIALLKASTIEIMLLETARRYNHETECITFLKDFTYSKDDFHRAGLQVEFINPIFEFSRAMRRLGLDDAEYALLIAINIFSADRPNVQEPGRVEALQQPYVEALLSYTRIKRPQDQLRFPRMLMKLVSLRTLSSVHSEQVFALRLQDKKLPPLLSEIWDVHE
How it was run: (§1)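 Gal4 hybrid reporter assay in HEK293T cells, seeded 24 h before transfection (Lipofectamine LTX, Opti-MEM) with pFR-Luc, pRL-SV40 and pFA-CMV plasmid carrying the hinge region and LBD of the human receptor. After 5 h, compound added in 0.1% DMSO, with 0.1% DMSO alone as untreated control. Dual-Glo luciferase read after 14−16 h; firefly/renilla normalized; duplicates, ≥2 independent experiments.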

[3] = target: T3, Nuclear receptor subfamily 1 group I member 3 (Homo sapiens, UniProt Q14994); assay: Agonist activity against human CAR in human HEK293T cells co-expressing pFR/pRL-Luc assessed as receptor activation at 10 uM incubated for 14 to 16 hrs by hybrid reporter gene assay relative to bexarotene; type: cell-based; conditions: time 14-16 hrs; how it was run: as §1
T3 sequence (Q14994 whole entry): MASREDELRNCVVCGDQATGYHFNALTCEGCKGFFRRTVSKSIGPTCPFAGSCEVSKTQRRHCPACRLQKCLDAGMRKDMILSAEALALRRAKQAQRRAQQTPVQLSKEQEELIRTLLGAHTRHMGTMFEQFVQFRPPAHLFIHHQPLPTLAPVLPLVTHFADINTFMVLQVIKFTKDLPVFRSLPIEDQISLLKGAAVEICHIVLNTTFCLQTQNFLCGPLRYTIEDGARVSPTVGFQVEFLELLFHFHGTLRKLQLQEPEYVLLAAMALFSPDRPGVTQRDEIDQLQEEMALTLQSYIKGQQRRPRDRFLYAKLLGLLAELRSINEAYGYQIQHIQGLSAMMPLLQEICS

[4] = target: T4, Retinoic acid receptor RXR-alpha (Homo sapiens) (UniProt P19793); assay: Agonist activity against human RXRalpha in human HEK293T cells co-expressing pFR/pRL-Luc assessed as receptor activation at 10 uM incubated for 14 to 16 hrs by hybrid reporter gene assay relative to bexarotene; type: cell-based; conditions: filed as agonist, time 14-16 hrs; how it was run: as §1
T4 sequence (whole entry): T1 sequence (P19793 whole entry)

[5] = Half life in mouse at 10 mg/kg, po; type: ADME, organism-based; conditions: in vivo
How it was run: (§2)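 Mice, n = 3, received a single oral dose of 10 mg/kg in water with 1% hydroxypropyl methylcellulose/Tween 80 (99:1). Tail-vein blood was drawn at 30 and 60 min and tissue collected at 3 h. Compound was quantified by LC−MS and PK derived by noncompartmental analysis.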

HepG2 = assay: Cytotoxicity against human HepG2 cells assessed as reduction in cell viability up to 100 uM incubated for 48 hrs by WST-1 assay; type: cell-based; conditions: hepg2, 48 h
How it was run: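 HepG2 cells were seeded at 3 × 10⁴/well and grown 24 h. Medium was then switched to DMEM with 1% FCS containing compound in 0.1% DMSO; 0.1% DMSO alone was the negative control. After 48 h, WST-1 was added and absorbance read at 450/620 nm after 45 min. Four experiments in duplicate.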

[6] = Plasma concentration in mouse at 10 mg/kg, po measure after 3 hrs; type: ADME, organism-based; how it was run: as §2

With `O=C(O)CCCc1cc(-c2cc(Cl)cc(Cl)c2)n(-c2ccccc2)n1` the pEC50 [1] was 6.60, the Activity [2] was 2% and the Activity [3] was 5%. The Activity [4] was 21%, the half-life [5] was greater than 3 h and the Activity (HepG2) was “Non-Toxic”. For the same compound, the concentration at 3 h [6] was 35000 ng/mL.

— ChEMBL document CHEMBL4834419 (J Med Chem, 2021)
